Experimental data reported in PubChem BioAssay.
The source made the active and inactive calls.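 How the source made its calls, unless noted: active means fluorescence slope higher than the sample average by over 3 SD (cut at about -0.22 in these data, passing the limit was not always enough); inactive means the rest.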

Assays:
[1] = inhibitors of TNFa-induced NFkB p65 translocation, primary screen, imaging, HUVEC, MLSMR starter and 10KST1 sets (AID 438;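 active means inhibition above 20% together with a positive visual image hit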;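 further: compound added about 3h40 before a 20 min TNFalpha stimulation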;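 on inhibition: signal is the nuclear over cytoplasmic p65 intensity ratio per well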); settings: HUVEC TNFa-induced p65 nuclear translocation; cell count: measured here: nuclei count (cytotoxicity indicator), at 2.08 µM; inhibition: at 2 µM, stronger effect = higher value, 0% TNFa-plus-vehicle, 100% no-TNFa wells
[2] = inhibitors of E-selectin induction by TNFa, primary screen, imaging, HUVEC, immunofluorescence, MLSMR starter and 10KST1 sets (AID 487;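 active means visually confirmed hit in the image check and inhibition above 20%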;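 on inhibition: signal is fraction of cell area covered by stained E-selectin grains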;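 on nuclei count: 100% = median nuclei count of all wells on the same plate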); settings: HUVEC TNFalpha-induced E-selectin immunofluorescence imaging, at 2 µM; inhibition: stronger effect = higher value; nuclei count: measured here: cell number, toxicity
[3] = DUSP6 inhibitors restoring Erk phosphorylation by chemical complementation, primary imaging in DUSP6-transfected HeLa (AID 609;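 active means compounds giving at least 50% inhibition in the cell-based MKP-3 phosphatase rescue imaging test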;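 on inhibition: phospho-Erk level distribution per well compared with pooled transfected vehicle control wells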); settings: HeLa MKP-3 transfected, phospho-Erk imaging KS statistic, at 10 µM, cells stimulated with TPA for 15 min
[4] = molecular target: Dual specificity protein phosphatase 6 (Homo sapiens) (UniProt Q16828); assay: as above; settings: HeLa MKP-3 transfected, phospho-Erk imaging KS statistic; at 10 µM; stronger effect = higher value; cells stimulated with TPA for 15 min
[5] = molecular target: Voltage-gated potassium channel subunit beta-2 (Rattus norvegicus) (UniProt P62483); assay: KvBeta enzyme negative modulators, primary screen, biochemical, NADPH fluorescence (AID 622); settings: recombinant KvBeta, 4-cyanobenzaldehyde reduction, at 10 µM, stronger effect = higher value;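 further: slope of raw intensity against log time taken from 70 to 1610 s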
[6] = molecular target: Voltage-gated potassium channel subunit beta-2 (Rattus norvegicus) (UniProt P62483); assay: KvBeta positive modulators, primary screen, biochemical, NADPH fluorescence (AID 623;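 active means NADPH fluorescence slope more negative than the mean of all samples by about 3 SD, 99.7% confidence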;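 further: fluorescence intensity change per second fitted from 20 to 320 s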); settings: Recombinant KvBeta, NADPH fluorescence decrease slope, 10 min; at 10 µM; stronger effect = lower value
[7] = molecular target: Muscarinic acetylcholine receptor M4 (Homo sapiens) (UniProt P08173); assay: compounds altering M4/GIRK thallium flux, either direction, primary screen, M4 allosteric agonist project, cell-based, HEK293 M4/GIRK, BTC-AM (AID 625;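 active means fluorescence slope after compound addition differing from the mean of all tested samples at 99.7% confidence, mostly higher but some lower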;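 further: thallium influx through GIRK channels coupled to M4 in HEK293 cells with BTC-AM dye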); settings: at 10 µM, actives lie on both sides
Method in brief: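 Material: M4/GIRK1/GIRK2 stable HEK293 cell line. Medium: pH 7.3 thallium assay buffer. Dosing: single compound concentration, 10 µM final. Schedule: 1 h dye loading, 2 min kinetic read. Measured by: kinetic fluorescence with BTC-AM dye. Read-out: post-addition slope, 15–24 s, of baseline-normalized fluorescence. Benchmarks: carbachol and DMSO controls.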

[8] = inhibitors of larval lipid processing in zebrafish, primary screen, whole organism, PED6 fluorescence, gall bladder and intestine (AID 686;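 active means a full or partial loss of lipid-probe fluorescence in the fish gall bladder, intestine or both, judged by eye; inactive means no fluorescence loss, or compound toxic to the fish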;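 further: larvae 5 to 7 days old with five fish per well; signal comes from phospholipase A2 cleavage of quenched PED6 carried via bile; overnight exposure to compound and PED6 before scoring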); settings: Zebrafish larvae PED6 lipid processing, fluorescence scoring; screened at 20 µM (by protocol)
Method in brief: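 System: live zebrafish larvae aged 5-7 days, whole organism; measure: graded gall bladder and intestinal fluorescence inhibition per well; incubation: overnight exposure; reagent: ingested quenched lipid PED6 at 100 nM; signal: By-eye fluorescence microscopy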

[9] = inhibitors of Chlamydomonas gravitaxis, primary screen, whole organism, Chlamydomonas reinhardtii, WT vs cilia-less mutant, absorbance, 96-well (AID 463189;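 active means inhibition at or above 50% relative to wild type and mutant plate controls; inactive means inhibition below 50%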;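 further: 0% = wild type cc124 cells in DMSO and 100% = ciliumless bld1 mutant cells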); settings: OD600 absorbance, 2 days, at 10 µM, stronger effect = higher value
[10] = measured here: cell density z-score
[11] = measured here: nuclear c-Myc green intensity z-score
[12] = measured here: nuclear pErk red intensity z-score, stronger effect = higher value

Chain of Dual specificity protein phosphatase 6 (Homo sapiens) (Q16828 whole entry, looked up): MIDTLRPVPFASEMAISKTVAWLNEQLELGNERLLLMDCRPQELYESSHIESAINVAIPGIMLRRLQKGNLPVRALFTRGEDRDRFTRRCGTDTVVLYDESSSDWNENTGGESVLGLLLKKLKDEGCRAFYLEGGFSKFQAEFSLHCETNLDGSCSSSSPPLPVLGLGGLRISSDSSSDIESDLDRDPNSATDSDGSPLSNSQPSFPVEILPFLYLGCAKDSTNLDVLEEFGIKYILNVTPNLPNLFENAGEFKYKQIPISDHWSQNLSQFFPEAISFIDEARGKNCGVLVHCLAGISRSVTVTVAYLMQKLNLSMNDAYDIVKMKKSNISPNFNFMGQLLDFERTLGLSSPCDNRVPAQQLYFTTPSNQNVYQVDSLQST
Chain of Voltage-gated potassium channel subunit beta-2 (Rattus norvegicus) (P62483 whole entry, looked up): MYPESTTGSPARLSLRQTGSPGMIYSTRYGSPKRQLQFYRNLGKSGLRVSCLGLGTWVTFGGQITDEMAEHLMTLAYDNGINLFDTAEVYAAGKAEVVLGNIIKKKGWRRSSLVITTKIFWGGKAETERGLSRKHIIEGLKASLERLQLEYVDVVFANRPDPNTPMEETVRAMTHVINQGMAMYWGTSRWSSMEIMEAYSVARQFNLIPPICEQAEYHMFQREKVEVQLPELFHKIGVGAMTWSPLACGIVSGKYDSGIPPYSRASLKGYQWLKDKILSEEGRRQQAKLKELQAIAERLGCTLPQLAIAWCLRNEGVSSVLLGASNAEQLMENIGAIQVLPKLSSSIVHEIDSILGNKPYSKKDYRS
Chain of Muscarinic acetylcholine receptor M4 (Homo sapiens) (P08173 whole entry, looked up): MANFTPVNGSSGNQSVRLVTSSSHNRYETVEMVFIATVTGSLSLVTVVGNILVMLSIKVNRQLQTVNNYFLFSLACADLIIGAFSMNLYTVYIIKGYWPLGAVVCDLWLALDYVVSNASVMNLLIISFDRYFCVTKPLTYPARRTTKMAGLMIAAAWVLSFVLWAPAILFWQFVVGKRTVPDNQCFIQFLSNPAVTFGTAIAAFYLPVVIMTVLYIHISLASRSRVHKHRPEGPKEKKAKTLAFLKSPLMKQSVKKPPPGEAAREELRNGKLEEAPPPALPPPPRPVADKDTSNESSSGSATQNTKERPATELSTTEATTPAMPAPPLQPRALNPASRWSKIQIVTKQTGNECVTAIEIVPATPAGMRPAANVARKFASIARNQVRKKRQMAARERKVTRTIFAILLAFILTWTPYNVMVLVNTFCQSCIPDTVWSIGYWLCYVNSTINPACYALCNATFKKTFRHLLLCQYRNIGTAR

Compound | cell count [1] | inhibition [1] | inhibition [2] | nuclei count [2] [%] | z-score [3, 10] | z-score [3, 11] | z-score [3, 12] | inhibition [4] | fluorescence slope [5] | NADPH fluorescence slope [6] | fluorescence slope [7] | outcome [8] | inhibition [9]
COc1ccc(CCNc2oc(COc3ccccc3)nc2C#N)cc1 | 481 | -2.4% (inactive) | -411% (inactive) | 140 | 0.781 | 0.424 | 0.61 | -3.95% (inactive) | -0.409 (inactive) | -5.2e-05 (inactive) | 0.00409 (inactive) | inactive | -2.43% (inactive)
Cc1ccc(Cn2ncc3c(N4CCOCC4)ncnc32)cc1 | 551 | -1.3% (inactive) | -9.4% (inactive) | 152 | 0.711 | -0.178 | 0.142 | 7.93% (inactive) | -0.363 (inactive) | -3.8e-05 (inactive) | 0.00641 (inactive) | inactive | -4.03% (inactive)
Cc1cccc(C)c1OCC(=O)Nc1cccc(-c2nnc(-c3ccccc3)o2)c1 | 634 | -2.9% (inactive) | 27.8% (inactive) | 82.9 | -2.16 | 1.5 | 0.715 | -9.53% (inactive) | -0.492 (inactive) | -4.2e-05 (inactive) | 0.00887 (inactive) | inactive | -17.1% (inactive)
Cc1cc2c(c(=O)n1Cc1ccccn1)C(c1ccc3c(c1)OCO3)C(C#N)=C(N)O2 (centres undefined) | 692 | -7.3% (inactive) | -44.9% (inactive) | 183 | 0.057 | 2.34 | 0.285 | -2.91% (inactive) | -0.451 (inactive) | -5.4e-05 (inactive) | 0.00525 (inactive) | inactive | 11.3% (inactive)
CC1(C)Cc2[nH]c(=S)c(C#N)cc2CO1 | 531 | -11.7% (inactive) | -90.9% (inactive) | 118 | 0.165 | 0.751 | -0.483 | -5.81% (inactive) | -0.459 (inactive) | -0.000113 (inactive) | 0.0062 (inactive) | inactive | -14% (inactive)
CCC(=O)Nc1nc2ccccc2n1CCN(C)C | 551 | 4.1% (inactive) | -371% (inactive) | 131 | 0.711 | 0.524 | -0.675 | -1.98% (inactive) | -0.436 (inactive) | -1.7e-05 (inactive) | 0.00568 (inactive) | inactive | -5.07% (inactive)
CSc1cc(C)nc(N(C)C(C)=O)n1 | 672 | -1.4% (inactive) | -9.4% (inactive) | 145 | -2.7 | 1.16 | 0.496 | 5.35% (inactive) | -0.421 (inactive) | -5.5e-05 (inactive) | 0.00511 (inactive) | inactive | -6.47% (inactive)
COc1ccc(OC)c(NS(=O)(=O)c2ccc(N3CCCC3=O)cc2)c1 | 645 | 24% (active) | -344% (inactive) | 139 | 1.32 | -0.903 | -0.414 | -3.97% (inactive) | -0.465 (inactive) | -0.000177 (inactive) | 0.00599 (inactive) | inactive | 14% (inactive)
COC(=O)c1cc(Br)c(=O)n(Cc2ccco2)c1 | 518 | -0.8% (inactive) | 34.7% (inactive) | 159 | -0.341 | 0.91 | -1.02 | 1.9e-07% (inactive) | -0.411 (inactive) | -3.2e-05 (inactive) | 0.00519 (inactive) | inactive | -6.69% (inactive)
COc1cc2nc(-c3ccccc3)nc(N3CCCC3)c2cc1OC | 397 | -11.2% (inactive) | -164% (inactive) | 154 | 0.13 | -0.48 | 0.0689 | 1.42% (inactive) | -0.433 (inactive) | -0.000105 (inactive) | 0.00381 (inactive) | inactive | 17.6% (inactive)
COc1ccc(Nc2nnc(C)c3ccccc23)cc1C(N)=O | 616 | -2.5% (inactive) | -91.7% (inactive) | 152 | -0.473 | 0.976 | -0.605 | 3.49% (inactive) | -0.459 (inactive) | -0.000141 (inactive) | 0.00456 (inactive) | inactive | -4.27% (inactive)
Cc1ccc(-n2ncc3c(NCc4ccc5c(c4)OCO5)ncnc32)c(C)c1 | 543 | -12.5% (inactive) | -35.3% (inactive) | 135 | -0.519 | 1.64 | -0.848 | 11.4% (inactive) | -0.376 (inactive) | 4.1e-06 (inactive) | 0.0052 (inactive) | inactive | 47.1% (inactive)
CCOc1ccc(C2CC(c3ccccc3)Nc3nc(N)nn32)cc1 (centres undefined) | 364 | -2.2% (inactive) | -80.6% (inactive) | 144 | 1.38 | -1.02 | 0.957 | 11.9% (inactive) | -0.467 (inactive) | -0.000102 (inactive) | 0.00481 (inactive) | inactive | -15.5% (inactive)
